# Results collected from several papers.
# Each line is one published result; the experiments were not run side by side.
# Read-out: enzyme activity
# Mode: inhibitor
# FLT3: Receptor-type tyrosine-protein kinase FLT3 (FLT3, Homo sapiens, UniProt P36888)
SMILES,target,technique,concentration,inhibition [%]
O=C(CSc1nc2nccnc2c(=O)n1CCc1ccccc1)Nc1nccs1,FLT3,,10 µM,13
COc1cc2ncnc(Nc3ccc(Oc4ccccc4)c(C)c3C)c2cc1OC,FLT3,,1 µM,15
CN1CC(Oc2cnc(C#N)cc2-c2ccn3nc(NC(=O)C4CC4)cc3c2)C1,FLT3,,1 µM,0
CCOc1cc(-c2nncn2C)ccc1Nc1ncc2cc(C)nc(NCC(C)(C)C)c2n1,FLT3,FRET,1 µM,54
COc1cc2ncnc(Nc3ccc(Oc4ccccc4)cc3C)c2cc1OC,"Receptor-type tyrosine-protein kinase FLT3 (FLT3, Homo sapiens, UniProt P36888, D835Y)",,1 µM,17
CN(C)C1CCN(CC#Cc2nn(C3CCCC3)c3nc(NCc4ccccc4)ncc23)C1 (centres unmarked),FLT3,FRET,1 µM,24
CC/C(=N\NC(=O)NCc1cccc(O)c1)c1ccc(O)c(C)c1O,FLT3,,0.1 µM,6
Cn1cnc(Br)c1C1=CN(c2ncnc3[nH]cnc23)CCS1,FLT3,radiometric,50 nM,16.8
CNc1cccc2cc(C(=O)Nc3ccc(C(=O)O)cc3)c(=O)[nH]c12,FLT3,,10 µM,7.9
Cn1cncc1C1=CN(c2ncnc3[nH]cnc23)CCS1,FLT3,radiometric,50 nM,22.2
COc1cc2nccc(Oc3ccc(NC(=O)c4c5n(n(-c6ccc(F)cc6)c4=O)CCCC5)cc3)c2cc1OC,FLT3,,0.1 µM,49
